Columns and labels:
[1] = Cytotoxicity against human BE(2)-C cells after 18 to 20 hrs by MTT assay; type: cell-based
[2] = system: Western equine encephalitis virus; test: Antiviral activity against Western equine encephalomyelitis virus infected in human BE(2)-C cells assessed as inhibition of viral RNA replication after 18 to 20 hrs by luciferase reporter gene assay; type: functional, cell-based
[3] = Half life in Balb-C mouse liver microsomes; type: ADME, Microsome
In short: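 Compound incubated with Balb-C mouse liver microsomes, and half-life determined for oxidative metabolism. Values are means of ≥2 independent incubations.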

[4] = molecular target: MDR1 (ABCB1, P-glycoprotein) (Homo sapiens, UniProt P08183); test: Inhibition of human MDR1 expressed in MDCK2 cells assessed as increase of rhodamine 123 uptake at 30 uM up to 240 mins relative to control; type: ADME, cell-based, MDCK-II; details: MDCK2 cells expressing human MDR1, probe rhodamine 123
MDR1 (ABCB1, P-glycoprotein), sequence (P08183 whole entry): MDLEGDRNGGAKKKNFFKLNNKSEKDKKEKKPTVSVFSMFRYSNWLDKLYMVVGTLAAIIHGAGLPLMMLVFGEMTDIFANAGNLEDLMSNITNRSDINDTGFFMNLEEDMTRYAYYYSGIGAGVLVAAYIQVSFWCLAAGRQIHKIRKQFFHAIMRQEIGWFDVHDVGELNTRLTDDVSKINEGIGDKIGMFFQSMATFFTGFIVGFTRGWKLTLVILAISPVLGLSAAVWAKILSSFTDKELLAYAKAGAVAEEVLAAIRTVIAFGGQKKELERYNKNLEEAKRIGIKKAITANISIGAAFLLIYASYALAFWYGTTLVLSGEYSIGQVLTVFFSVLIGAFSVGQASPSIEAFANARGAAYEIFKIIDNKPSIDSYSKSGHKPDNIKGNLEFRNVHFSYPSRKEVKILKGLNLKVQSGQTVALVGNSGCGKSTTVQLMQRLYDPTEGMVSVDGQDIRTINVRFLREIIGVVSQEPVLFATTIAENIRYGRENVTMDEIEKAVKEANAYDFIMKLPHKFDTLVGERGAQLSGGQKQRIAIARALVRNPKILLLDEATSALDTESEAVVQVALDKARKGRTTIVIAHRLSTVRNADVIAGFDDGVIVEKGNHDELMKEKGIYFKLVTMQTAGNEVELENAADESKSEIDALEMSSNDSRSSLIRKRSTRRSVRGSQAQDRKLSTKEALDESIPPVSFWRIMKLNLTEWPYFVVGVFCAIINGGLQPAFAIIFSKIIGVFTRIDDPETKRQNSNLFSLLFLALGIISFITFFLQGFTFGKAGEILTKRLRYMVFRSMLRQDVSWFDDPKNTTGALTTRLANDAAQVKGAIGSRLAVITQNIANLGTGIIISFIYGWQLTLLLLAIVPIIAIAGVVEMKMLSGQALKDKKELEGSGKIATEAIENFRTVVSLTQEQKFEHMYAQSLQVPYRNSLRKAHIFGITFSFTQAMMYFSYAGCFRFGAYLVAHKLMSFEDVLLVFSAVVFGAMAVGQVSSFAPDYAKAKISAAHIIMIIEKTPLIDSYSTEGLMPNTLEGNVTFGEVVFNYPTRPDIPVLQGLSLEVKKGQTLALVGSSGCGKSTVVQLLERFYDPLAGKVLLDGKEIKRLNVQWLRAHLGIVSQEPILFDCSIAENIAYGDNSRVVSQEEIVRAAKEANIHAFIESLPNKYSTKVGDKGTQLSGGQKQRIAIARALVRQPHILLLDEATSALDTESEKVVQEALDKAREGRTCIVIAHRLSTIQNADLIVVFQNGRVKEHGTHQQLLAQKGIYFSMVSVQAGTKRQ
In short: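 Confluent MDR1-MDCKII cells (human Pgp-transfected) given fresh DMEM with 10 μM rhodamine 123, plus vehicle, tariquidar (5 μM) or compound (30 μM). Uptake at 37°C from 1 to 240 min, stopped by ice-cold PBS washes. Fluorescence read at ex 525/em 560-640 nm. Result expressed as % of same-day tariquidar effect, (Cav−Cveh)*100/(Ctar−Cveh). Triplicates on ≥3 occasions.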

Fort Morgan virus = test: Antiviral activity against Fort Morgan virus infected in human BE(2)-C cells assessed as reduction of viral titer at 25 uM after 24 hrs by plaque reduction assay (reference value: 47.1 +/- 10.5 x 10^6 pfu/ml); type: functional
[5] = Cytotoxicity against human BE(2)-C cells assessed as cell viability at 25 uM after 24 hrs by MTT assay relative to control; type: cell-based; details: read-out: Activity
[6] = Kinetic solubility of the compound; type: physicochemical
[7] = system: Western equine encephalitis virus; test: Antiviral activity against Western equine encephalomyelitis virus infected in human BE(2)-C cells assessed as reduction of viral titer at 25 uM after 24 hrs by plaque reduction assay (reference value: 25.7 +/- 5.2 x 10^6 pfu/ml); type: functional

SMILES	CC50 ([1]; BE(2)-C cells) [µM]	IC50 [2] [µM]	inhibition at 4 h, 30 µM [4] [%]	CC50 ([1]; be(2)-c) [µM]	also measured
O=C(c1cc2ccccc2n1Cc1ccc(Cl)cc1)N1CCC(C(=O)N2CCOCC2)CC1	> 100	12.8			
O=C(NCCc1ccncc1)C1CCN(C(=O)c2cc3ccccc3n2Cc2ccccc2)CC1		1.6	11.7	45.6	t1/2 [3]: 77.9 min; Activity (Fort Morgan virus): 6.8 ×10⁶ PFU/ml; viability at 24 h, 25 µM [5]: 79.4%; Kinetic_solubility [6]: 31 µM
COc1ccc(CCNC(=O)C2CCN(C(=O)c3cc4ccccc4n3Cc3ccc(Cl)cc3)CC2)cc1		15.5		11.3	
O=C(NCc1cccnc1)C1CCN(C(=O)c2cc3ccccc3n2Cc2ccc(Cl)cc2)CC1		11.4			
CC(=O)n1c(C(=O)N2CCC(C(=O)N(C)Cc3ccccc3)CC2)cc2ccccc21	> 50	> 50			
COCCn1c(C(=O)N2CCC(C(=O)N(C)Cc3ccccc3)CC2)cc2ccccc21	> 50	> 50			
O=C(NCCn1ccnc1)C1CCN(C(=O)c2cc3ccccc3n2Cc2ccc(Cl)cc2)CC1		4.9	15.1	99.6	t1/2 [3]: 14.3 min; Activity (Fort Morgan virus): 15.8 ×10⁶ PFU/ml; viability at 24 h, 25 µM [5]: 70.3%; Kinetic_solubility [6]: 31 µM
O=C(NCCc1cccnc1)C1CCN(C(=O)c2cc3ccccc3n2Cc2ccc(Cl)cc2)CC1		5.3	30.1	39.4	
CN(Cc1ccccc1)C(=O)C1CCN(C(=O)c2cc3ccccc3n2Cc2ccc(Cl)cc2)CC1		16.9		87	
CN(Cc1ccccc1)C(=O)C1CCN(C(=O)c2cc3ccccc3n2Cc2ccncc2)CC1		24.2		80.3	
O=C(NCCc1ccncc1)C1CCN(C(=O)c2cc3cc(F)ccc3n2Cc2ccc(Cl)cc2)CC1		0.9	42.6	52.5	Kinetic_solubility [6]: 31 µM
CN(Cc1ccccc1)C(=O)C1CCN(C(=O)c2cc3ccccc3n2Cc2ccc([N+](=O)[O-])cc2)CC1	> 100	61.3			
CN(CCc1ccncc1)C(=O)C1CCN(C(=O)c2cc3ccccc3n2Cc2ccc(Cl)cc2)CC1		1.6	72	47.9	
O=C(NCCc1ccccn1)C1CCN(C(=O)c2cc3ccccc3n2Cc2ccc(Cl)cc2)CC1		22.4	21.9	86.2	
CC(CNC(=O)C1CCN(C(=O)c2cc3ccccc3n2Cc2ccc(Cl)cc2)CC1)c1ccncc1 (centres undefined)		1.7	25.4	98.2	Activity (Fort Morgan virus): 13.3 ×10⁶ PFU/ml; viability at 24 h, 25 µM [5]: 74%
CN(C)C(=O)C1CCN(C(=O)c2cc3ccccc3n2Cc2ccc(Cl)cc2)CC1	> 100	10.5	23.2		Kinetic_solubility [6]: 62 µM
O=C(NCC1COc2cnccc21)C1CCN(C(=O)c2cc3ccccc3n2Cc2ccc(Cl)cc2)CC1 (centres undefined)		3.6	47	75.8	
CN1CCN(C(=O)C2CCN(C(=O)c3cc4ccccc4n3Cc3ccc(Cl)cc3)CC2)CC1		31.4		75.6	
CN1CCC(CNC(=O)C2CCN(C(=O)c3cc4ccccc4n3Cc3ccc(Cl)cc3)CC2)CC1	> 50	> 50			
NC(=O)c1ncn([C@@H]2O[C@H](CO)[C@@H](O)[C@H]2O)n1 [RIBAVIRIN]		16			Activity (Fort Morgan virus): 53.5 ×10⁶ PFU/ml; viability at 24 h, 25 µM [5]: 32.6%; Activity [7]: 9.3 ×10⁶ PFU/ml
O=C(NCCc1ccncc1)C1CCN(C(=O)c2cc(F)cn2Cc2ccc(Cl)cc2)CC1		0.9		8	Kinetic_solubility [6]: 125 µM
O=C(NCCc1ccncc1)C1CCN(C(=O)NCCc2ccc(Cl)cc2)CC1	> 100	40.9			Kinetic_solubility [6]: 250 µM
O=C(NCCCc1ccncc1)C1CCN(C(=O)c2cc3ccccc3n2Cc2ccc(Cl)cc2)CC1		31.9	35.2	71.5	Kinetic_solubility [6]: 16 µM
O=C(NCCc1ccncc1)C1CCN(C(=O)c2cc3ccncc3n2Cc2ccc(Cl)cc2)CC1		4.4	1.2	77.1	t1/2 [3]: 9.1 min; Activity (Fort Morgan virus): 69.4 ×10⁶ PFU/ml; viability at 24 h, 25 µM [5]: 66.1%; Kinetic_solubility [6]: 125 µM

SMILES	CC50 ([1]; BE(2)-C cells) [µM]	IC50 [2] [µM]	inhibition at 4 h, 30 µM [4] [%]	CC50 ([1]; be(2)-c) [µM]	also measured
O=C(c1cc2ccccc2n1Cc1ccc(Cl)cc1)N1CCC(C(=O)N2CCCC2)CC1		22.2		65.6	
CC(C)Cn1c(C(=O)N2CCC(C(=O)N(C)Cc3ccccc3)CC2)cc2ccccc21		27.9		58.2	
O=C(NCc1ccccc1)C1CCN(C(=O)c2cc3ccccc3n2Cc2ccc(Cl)cc2)CC1		15.6			
Cn1ccc(CNC(=O)C2CCN(C(=O)c3cc4ccccc4n3Cc3ccc(Cl)cc3)CC2)n1	> 100	76.9			
CC(C)(Cc1ccncc1)NC(=O)C1CCN(C(=O)c2cc3ccccc3n2Cc2ccc(Cl)cc2)CC1	43.6	19.3			
O=C(NCc1ccco1)C1CCN(C(=O)c2cc3sccc3n2Cc2ccc(F)cc2)CC1		23.7			
C[C@@H](NC(=O)C1CCN(C(=O)c2cc3ccccc3n2Cc2ccc(Cl)cc2)CC1)c1ccncc1		0.6	35.9	92.3	t1/2 [3]: 23.4 min; Activity (Fort Morgan virus): 6.4 ×10⁶ PFU/ml; viability at 24 h, 25 µM [5]: 65.5%
CN(Cc1ccccc1)C(=O)C1CCN(C(=O)c2cc3ccccc3n2Cc2ccccc2)CC1		17		64.8	
O=C(NCc1ccncc1)C1CCN(C(=O)c2cc3ccccc3n2Cc2ccc(Cl)cc2)CC1	> 100	6.8	25.9		Kinetic_solubility [6]: 31 µM
CN(Cc1ccccc1)C(=O)C1CCN(C(=O)c2cc3ccccc3n2Cc2ccc(C(F)(F)F)cc2)CC1		35.1		90.3	
COc1cccc(CCNC(=O)C2CCN(C(=O)c3cc4ccccc4n3Cc3ccc(Cl)cc3)CC2)c1	> 100	11.1			
Cn1c(C(=O)N2CCC(C(=O)NCCc3ccncc3)CC2)cc2ccccc21	> 50	> 50			
CC(NC(=O)C1CCN(C(=O)c2cc3ccccc3n2Cc2ccc(Cl)cc2)CC1)c1ccncc1 (racemic)		2.4	43.1	90.1	Activity (Fort Morgan virus): 3.7 ×10⁶ PFU/ml; viability at 24 h, 25 µM [5]: 63.2%; Activity [7]: 0.7 ×10⁶ PFU/ml; Kinetic_solubility [6]: 31 µM
O=C(NCCc1ccncc1)C1CCN(C(=O)c2cc3ccc(F)cc3n2Cc2ccc(Cl)cc2)CC1		0.6	30.8	43.1	Activity (Fort Morgan virus): 1.6 ×10⁶ PFU/ml; viability at 24 h, 25 µM [5]: 69.2%
O=C(NCCc1ccc(F)cc1)C1CCN(C(=O)c2cc3ccccc3n2Cc2ccc(Cl)cc2)CC1		21.4		18.6	
CN(Cc1ccccc1)C(=O)C1CCN(C(=O)c2cc3ccccc3n2Cc2ccc(C#N)cc2)CC1	> 100	95.9			
Cn1cnc(CNC(=O)C2CCN(C(=O)c3cc4ccccc4n3Cc3ccc(Cl)cc3)CC2)c1	> 50	> 50			
O=C(NCCc1ccncc1)C1CCN(C(=O)c2nc3ccccc3n2Cc2ccc(Cl)cc2)CC1		4.1	6.9	74.6	t1/2 [3]: 43 min; Activity (Fort Morgan virus): 16.4 ×10⁶ PFU/ml; viability at 24 h, 25 µM [5]: 69.7%; Kinetic_solubility [6]: 63 µM
COc1ccc(Cn2c(C(=O)N3CCC(C(=O)N(C)Cc4ccccc4)CC3)cc3ccccc32)cc1		16.5		99.2	
O=C(NCCc1ccncc1)C1CCN(C(=O)c2nccn2Cc2ccc(Cl)cc2)CC1	> 50	> 50	0.13		solubility kinetic ([6]; read-out: Kinetic_solubility): > 500 µM
O=C(c1cc2ccccc2n1Cc1ccc(Cl)cc1)N1CCC(C(=O)N2CCC[C@H]2CO)CC1		30.6		98.9	
CC(C)c1ccc(CCNC(=O)C2CCN(C(=O)c3cc4ccccc4n3Cc3ccc(Cl)cc3)CC2)cc1		10.8		27.2	
O=C(NCCc1ccc(Cl)cc1)C1CCN(C(=O)c2cc3ccccc3n2Cc2ccc(Cl)cc2)CC1		8.1		40.4	

— ChEMBL document CHEMBL3085701, “Optimization of novel indole-2-carboxamide inhibitors of neurotropic alphavirus replication” (J Med Chem, 2013)
